# UHRF1 MBD2 ctr – human UHRF1 methylated DNA binding inhibitors. inhibition, % at 4.4 µM. 370,000 tested, 0.75% active. Q96T88. UHRF1 binding to methylated oligo, TR-FRET. AID 687016; in the data active = inhibition above about 21%;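 also: UHRF1 SRA domain binding a hemimethylated CpG hairpin DNA probe; 0% = median of test compound wells and 100% = reference inhibitor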
# LEDGF integ inh – blocks HIV-1 LEDGF/p75-dependent DNA integration; TR-FRET IN-LEDGF/p75 DNA integration, Eu/Cy5; AID 743269; inhibition, % at 3.7 µM; 370,000 tested, 0.64% active;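 active = inhibition above the screen-wide mean plus 3 SD, cut at about 13% in these data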;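 also: signal is the Cy5 over europium emission ratio at 671 and 618 nm; 0% = plate median of compound wells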
# RBBP9 inh – inhibitors of human serine hydrolase RBBP9; recombinant RBBP9, FP-Rh probe fluorescence polarization; inhibition, % at 7.94 µM; 220,000 tested, 0.2% active; AID 1515;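 active = inhibition above the campaign mean of all tested compounds plus 3 SD, cut at about 14% in these data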;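 also: plate controls were DMSO wells with RBBP9 for no effect and wells lacking RBBP9 protein for full effect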
#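 System: RBBP9 protein / Buffer or medium: Tris/NaCl buffer pH 8.0 with 0.1% Pluronic / Probe or stimulus: Serine-hydrolase probe FP-Rh, 375 nM pre-mixing / Dosing: 7.94 µM single dose, 0.794% DMSO / Times: enzyme-compound preincubation 30 min, then probe labeling 45 min, 25 °C / Technique: fluorescence polarization (mP), excitation 525 nm, emission 598 nm / Replication: singlicate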
# ABHD5 PLIN5 PPI – inhibitors of human ABHD5-perilipin-5 interaction | Q00G26+Q8WTS1 | Split G. princeps luciferase complementation, luminescence, 4 h | inhibition, % at 4 µM | 360,000 tested, 0.78% active;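 active = inhibition above the mean inhibition across every tested compound plus 3 SD, cut at about 22% in these data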;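 also: 0% = DMSO only wells and the 100% control is not disclosed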
# MBD2 DNA inh – inhibitors of human MBD2 binding to methylated oligonucleotide; TR-FRET; inhibition, % at 4.4 µM; 370,000 tested, 0.31% active; AID 686964; in the data active = inhibition above about 13%
# PRMT1 inh – blocks human protein arginine methyltransferase 1 | Q99873 | recombinant PRMT1, activity-based probe fluorescence polarization | inhibition, % at 2.79 µM | 370,000 tested, 1.3% active | AID 652257;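 active = inhibition above about 21% made by adding two undisclosed values, limit read from the data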
# Target sequence (Q99873 whole entry, looked up): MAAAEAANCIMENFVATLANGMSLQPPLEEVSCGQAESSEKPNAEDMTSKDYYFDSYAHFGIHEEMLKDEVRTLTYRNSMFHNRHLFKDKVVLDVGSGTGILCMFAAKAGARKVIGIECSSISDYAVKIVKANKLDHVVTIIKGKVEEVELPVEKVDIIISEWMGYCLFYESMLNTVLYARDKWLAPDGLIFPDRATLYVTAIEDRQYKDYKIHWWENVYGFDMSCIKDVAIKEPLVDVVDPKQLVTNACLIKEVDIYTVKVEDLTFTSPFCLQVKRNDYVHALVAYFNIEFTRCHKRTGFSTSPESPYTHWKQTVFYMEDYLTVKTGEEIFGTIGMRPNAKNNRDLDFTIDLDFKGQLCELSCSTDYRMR
# PRMT1 inh conf – confirmation of human PRMT1 inhibitors; shares compounds with PRMT1 inh; recombinant His-PRMT1, activity-based probe fluorescence polarization; inhibition, % at 2.79 µM; 3,300 tested, 42% active;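 active = mean inhibition across replicates above the hit cutoff derived for the earlier primary screen, cut at about 22% in these data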
# An asterisk follows results filed as active; nt = no result shown. Sampled rows, rich in hits. Any-hit rate of the full collection: about 3.1%.
SMILES,UHRF1 MBD2 ctr,LEDGF integ inh,RBBP9 inh,ABHD5 PLIN5 PPI,MBD2 DNA inh,PRMT1 inh,PRMT1 inh conf
O=C(Nc1nc(Cc2ccccc2)c(-c2ccccc2)n1Cc1ccccc1)c1ccccc1,1.4,9.7,nt,nt,-0.8,-0.5,nt
CCOC(=O)N1CCN(C(=O)c2ccc3oc(CCCc4ccccc4)nc3c2)CC1,1.2,-0.3,nt,-1.6,-1.0,30.7*,-0.8
N#CC1=C2SCN(Cc3ccco3)CN2C(=O)CC1c1ccc(Cl)cc1 (stereo not drawn),-3.7,4.2,2.7,-0.8,-3.6,32.4*,12.8
CCOC(=O)c1ccc(N=c2sc(C(=O)OC)cc(=O)n2Cc2ccco2)cc1,-1.7,5.3,-8.1,14.3,-1.5,-3.5,nt
Cc1cc2cc(C(c3nnnn3Cc3ccco3)N3CCc4ccccc43)c(=O)[nH]c2cc1C (stereo not drawn),-2.9,1.1,-9.7,6.0,-0.3,18.6,nt
CC1(C)Cc2[nH]c(=S)c(C#N)cc2CO1,-0.8,-0.6,-0.2,0.5,0.2,41.4*,23.9*
C/C=C/c1ccc([C@H]2[C@@H](CN(CC(C)C)S(=O)(=O)c3ccccc3[N+](=O)[O-])N(C(=O)Nc3cccc(OC)c3)[C@H]2CO)cc1,-0.8,1.1,nt,nt,2.0,-2.7,nt
Cc1ccc2c(c1)CCCN2CC(=O)N(C)c1c(N)n(Cc2ccccc2)c(=O)[nH]c1=O,-8.2,-0.2,nt,9.5,-0.6,32.9*,3.3
CC(c1ccccc1)n1cc(C(=O)NCCCN2CCCC2)nn1 (stereo not drawn),-3.7,2.0,nt,nt,2.3,-5.5,nt
O=C1c2ccccc2C(=Cc2cccnc2)c2ccccc21,-3.5,-3.5,nt,7.4,-1.1,7.0,nt
COc1ccc(N2CSC3=C(C#N)C(c4cccc(OC)c4OC)CC(=O)N3C2)cc1 (stereo not drawn),-4.1,10.8,-0.4,-15.7,-9.7,41.2*,68.1*
COC(=O)c1c(-c2ccc(OC)cc2)c2c(c3c4cc(OC)ccc4n(S(=O)(=O)c4ccc(C)cc4)c13)C(=O)N(C)C2,-4.1,0.7,nt,nt,-1.1,4.1,nt
COC(=O)[C@H]1CN(C(=O)c2ccccc2)C(=O)N1,-2.4,-0.1,nt,1.7,2.5,2.8,nt
CCn1c(COc2ccc(C)cc2)nnc1SCC(=O)Nc1ccccc1-c1ccccc1,-0.1,-2.4,nt,nt,-0.2,-0.7,nt
COc1cccc(NC(=O)CN(C)C(=O)c2cc(-c3ccc(C)o3)nc3ccccc23)c1,-2.8,0.9,nt,19.9,-3.6,50.8*,12.2
CCN(C(=O)COC(=O)/C=C/c1ccco1)c1c(N)n(Cc2ccccc2)c(=O)[nH]c1=O,5.5,0.1,nt,15.9,-2.1,30.0*,-4.4
O=C(NCCN1CCOCC1)c1ccc(/C=C2\Sc3ccccc3N(Cc3ccccc3F)C2=O)cc1,0.6,3.8,nt,8.4,-5.7,0.7,nt
COc1ccc(C(=O)C[n+]2ccc3c(c2)nc(Cc2ccccc2)n3C)cc1,4.1,0.4,nt,nt,4.9,28.5*,5.7
CC(C(=O)NCC(=O)Nc1ccc(F)c(F)c1F)N1CCN(c2ccc(O)cc2)CC1 (stereo not drawn),0.9,5.0,nt,4.4,-1.1,28.1*,8.5
COc1ccc(/C=c2/sc3n(c2=O)C(c2ccccc2OC)C2=C(N=3)c3ccccc3CC2)cc1O (stereo not drawn),8.1,-0.9,0.7,-6.7,-4.7,6.7,nt
NC(=O)SCC(=O)Nc1ccccc1C(=O)O,-0.3,-3.4,1.7,-5.0,1.9,36.6*,81.2*
Cc1nc(N2CCCCC2C)c2nnn(Cc3ccccc3)c2n1 (stereo not drawn),-0.9,-1.2,nt,nt,-6.4,-3.8,nt
NC(=O)c1ncn([C@@H]2O[C@H](C(=O)N[C@H](Cc3c[nH]c4ccccc34)C(=O)N3CCN(CC(=O)N4CCCC4)CC3)[C@@H](O)[C@H]2O)n1,0.5,-0.9,nt,nt,-1.8,-5.3,nt

# Compound activity (PubChem)
